According to PMC3928098 (Leukemia, 2013):

Tests used:
[1] = test system: MM.1S cells; test: RNA synthesis assay, [5'-3H]uridine incorporation, MM.1S; type: cell-based, human
[2] = test system: MM.1S cells; test: cell cycle analysis by PI flow cytometry; type: cell-based, human; details: 50nM, 12h
Summary of the method: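 MM.1S cells (1 × 10⁶) were cultured in medium or with 50 nM test compound for 12 and 24 h, then washed in ice-cold PBS. They were fixed in 100% ethanol for 1 h at 4°C, treated with RNase for 30 min at 37°C, and stained with propidium iodide. Cell cycle profiles were acquired by flow cytometry and modelled for phase distribution.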

[3] = test system: cyclin D3-CDK6 (K6/D3); details: read-out: IC50 K6/D3; in vitro cell-free kinase assay; cited from earlier work
[4] = test system: cyclin E-CDK3 (K3/E); details: read-out: IC50 K3/E; in vitro cell-free kinase assay; cited from earlier work
[5] = test system: healthy donor PBMCs; test: cytotoxicity in healthy donor PBMCs; type: cell-based, human; details: compared with tumor cells from MM patients, 50nM
Summary of the method: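 PBMCs were obtained from healthy volunteer blood by Ficoll-Hipaque gradient separation before exposure to test compound.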

[6] = test system: GSK-3β; details: read-out: IC50 GSK-3β; in vitro cell-free kinase assay; cited from earlier work
[7] = test system: MM.1S cells; test: DNA synthesis assay, [3H-TdR] uptake; type: cell-based, human; details: BMSCs-stimulated MM.1S cells
Summary of the method: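 MM.1S cells (2–3 × 10³/well) were plated alone or with patient-derived BMSCs and exposed to varying test compound concentrations for 8 and 24 h at 37°C. [³H-TdR] ([…]) was pulsed in the last 8 h. Cells were harvested and counted by scintillation. Values are means ±SD of triplicate cultures.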

[8] = test system: AMPK; details: read-out: IC50 AMPK; in vitro cell-free kinase assay; cited from earlier work
[9] = test system: cyclin E-CDK2 (K2/E); details: read-out: IC50 K2/E; in vitro cell-free kinase assay; cited from earlier work
[10] = test system: MM cell lines (MM.1S, MM.1R, H929, U266, OPM1, RPMI); test: MTT cell viability assay in MM cell lines; type: cell-based; details: Homo sapiens
Summary of the method: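 MM lines were grown in RPMI-1640 with 10% FBS, 2 mM L-glutamine and pen/strep, then treated with test compound (0–100 nM) for 24 and 48 h. MTT was added for 4 h at 37°C and dissolved in acidified isopropanol. Absorbance was read at 570 nm, corrected at 630 nm, with triplicate cultures.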

[11] = test system: U266, OPM1, and RPMI MM cell lines; test: RNA synthesis assay in p53-mutated MM cell lines; type: cell-based, human; details: 0-100nM, 24h
Summary of the method: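 p53-mutant U266, OPM1 and RPMI cells (2–3 × 10³/well) were treated at 37°C with test compound (0–100 nM) for 2 and 24 h. [5′-³H]uridine was then added, and cells were harvested and counted by scintillation. Values are means ±SD of triplicate cultures.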

[12] = test system: MEK1; details: read-out: IC50 MEK1; in vitro cell-free kinase assay; cited from earlier work
[13] = test system: cyclin D1-CDK4 (K4/D1); details: read-out: IC50 K4/D1; in vitro cell-free kinase assay; cited from earlier work
[14] = test system: miR-21-3p, miR-19a-5p, miR-92a-1-5p in U266 and OPM1 cells; test: TaqMan specific miRNA assays; type: cell-based, human; details: 50nM for 8h
Summary of the method: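 U266, OPM1 and RPMI cells were cultured for 8 h in medium alone or with 50 nM test compound. Total RNA was isolated with a mirVana kit. miR-21-3p, miR-19a-5p and miR-92a-1-5p were quantified with target-specific TaqMan MicroRNA Assays following the manufacturer's protocol.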

[15] = test system: p-RNAPII S2/S5 in MM cell lines; test: western blot of phosphorylated RNAPII S2/S5; type: cell-based, human; details: 0-8h, 25-100nM, all tested MM cell lines, immunoblot
Summary of the method: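 MM cell lines were exposed to test compound (0–100 nM) for 1, 4 and 8 h. Whole-cell lysates were run on SDS-PAGE and transferred to nitrocellulose. Blots were probed with phosphospecific antibodies to RNAPII S2/S5 and re-probed for actin, tubulin or GAPDH as loading controls.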

[16] = test system: p35-CDK5 (K5/p35); details: read-out: IC50 K5/p35; in vitro cell-free kinase assay; cited from earlier work
[17] = test system: cyclin H-CDK7 (K7/H); test: in vitro cell-free kinase assay, cyclin H-CDK7; type: biochemical; details: in vitro kinase assays, compared with CDK 1, 2, 3, 4, 5 and 9
[18] = test system: p53 DNA binding activity in MM.1S cells; test: sequence specific p53 DNA binding assay; type: cell-based, human; details: 50nM, 4h
Summary of the method: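 MM.1S cells were cultured with medium or 50 nM test compound for 1, 4 and 8 h, and nuclear proteins were then isolated. Extracts were incubated overnight in wells coated with dsDNA carrying the p53 response element. Bound p53 was detected with an anti-p53 primary antibody and an HRP-linked secondary, read colorimetrically at 450 nm, in triplicate.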

[19] = test system: TAK1; details: read-out: IC50 TAK1; in vitro cell-free kinase assay; cited from earlier work
[20] = test system: Fms; details: read-out: IC50 Fms; in vitro cell-free kinase assay; cited from earlier work
[21] = test system: cyclin H-CDK7 (K7/H); details: read-out: IC50 K7/H; in vitro cell-free kinase assay; cited from earlier work
[22] = test system: cyclin T1-CDK9 (K9/T1); details: read-out: IC50 K9/T1; in vitro cell-free kinase assay; cited from earlier work
[23] = test system: Jak2; details: read-out: IC50 Jak2; in vitro cell-free kinase assay; cited from earlier work
[24] = test system: C-src; details: read-out: IC50 C-src; in vitro cell-free kinase assay; cited from earlier work
[25] = MM xenograft murine model, body weight and toxicity; type: in vivo, CB-17 SCID mice
Summary of the method: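 MM.1S s.c. xenografts in irradiated SCID mice; test compound at 30 or 40 mg/kg, or D5W pH5.2 vehicle, given IV by tail vein daily for 5 days once tumours reached ~100 mg. Body weight and tumour size were recorded every alternate day. Mice were euthanised by CO2 if tumour exceeded 2 cm or ulcerated.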

[26] = test system: MM.1S cells; test: NAD+/NADH quantification assay; type: cell-based, human; details: 50nM
Summary of the method: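 MM.1S cells were cultured with 50 nM test compound and 5 × 10⁵ cells were extracted. For total NAD, extract was incubated with NAD Cycling Mix for 5 min at RT to convert NAD+ to NADH. For NADH, extract was heated at 60°C for 30 min to decompose NAD+. Developer was added for 40 min in the dark and read at 450 nm, in duplicate. Ratio = (NADt − NADH)/NADH.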

[27] = test system: primary tumor cells from MM patients (CD138+); test: MTT viability of primary tumor cells from MM patients; type: cell-based, human; details: 0-100nM, MTT at 48h
Summary of the method: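 Bone marrow mononuclear cells from MM patient aspirates were separated on Ficoll-Hipaque, and plasma cells were purified by anti-CD138 magnetic bead positive selection. Cells were cultured with test compound (0–100 nM) and viability was read by MTT at 48 h (570/630 nm). Values are means ±SD of triplicate cultures.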

[28] = test system: MM.1S cells xenograft; test: MM xenograft murine model, anti-MM activity; type: in vivo, CB-17 SCID mice; details: for maximum TGI (%): day 14 following end of treatment
Summary of the method: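 SCID mice were irradiated, then inoculated s.c. in the upper back 24 h later with MM.1S cells (2.5 × 10⁶ in methods; 3 × 10⁶ in 100 uL RPMI in legend). At ~100 mg tumour, mice were randomised to test compound in D5W pH5.2 or D5W vehicle, IV tail vein daily ×5 (n=8, 9, 10). Calipers every other day; volume = ½·L·W². TGI = 100 − T/C%; log10 cell kill from growth delay and doubling time; survival timed from first treatment day.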

[29] = test system: MM.1S cells; test: annexin V-PI apoptosis detection; type: cell-based, human; details: 50nM, 12 hours
Summary of the method: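 MM.1S cells (1 × 10⁶) were exposed to 50 nM test compound or medium for 12–24 h. Cells were stained with annexin V-FITC and PI for 15 min, and annexin V+/PI+ apoptotic cells were counted by flow cytometry.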

[30] = test system: cyclin D3-CDK6 (K6/D3); test: in vitro cell-free kinase assay, cyclin D3-CDK6; type: biochemical; details: in vitro kinase assays, compared with CDK 1, 2, 3, 4, 5 and 9
[31] = test system: p53 knockdown MM.1S cells; test: MTT viability of p53 shRNA knockdown MM.1S; type: cell-based, human; details: p53 shRNA-transduced MM.1S versus control, MTT 48h
Summary of the method: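 MM.1S cells were transduced with lentiviral shTP53 or empty-vector particles in medium with polybrene (8 μg/ml), and medium was refreshed at 24 h. Infection was checked at 72 h by puromycin (2 μg/ml) sensitivity against parental cells, using MTT. Transduced cells were then exposed to test compound and viability was read by MTT, in triplicate cultures.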

[32] = test system: cyclin B1-CDK1 (K1/B1); details: read-out: IC50 K1/B1; in vitro cell-free kinase assay; cited from earlier work

## OC[C@H]1OC(n2cnc3cc(Cl)c(Cl)cc32)[C@H](O)[C@@H]1O (stereo partly drawn) [DRB, 5,6-Dichloro-1—D-ribofuranosylbenzimidazole, reference compound]
[1]; MM.1S, 2h, Suppl. Fig. S3
  effect on RNA synthesis: significantly inhibited RNA synthesis

## COCCN1CCN(Cc2ccc(-c3n[nH]c4c3C(=O)c3c(NC(=O)NN5CCOCC5)cccc3-4)cc2)CC1.Cl.Cl [RGB-286638, 1-(3-{4-[4-(2-Methoxyethyl)-piperazin-1-ylmethyl]-phenyl}-4-oxo-1,4-dihydroindeno[1,2-c]pyrazol-5-yl)-3-morpholin-4-yl-urea dihydrochloride]
[2]
  effect on cell cycle: G1 and G2/M cell cycle arrest
[3]
  IC50: 55 nM
[4]
  IC50: 5 nM
[5]
  cytotoxicity in healthy donor PBMCs: less cytotoxicity
[1]; BMSCs-stimulated MM.1S cells, 8h
  reduction of total level of transcripts: ~ 50%
[1]; BMSCs-stimulated MM.1S cells, 24h
  effect on transcription: blocked transcription
[1]; MM.1S, 50nM or 100nM, two hours
  reduction of RNA synthesis: 50%
[6]
  IC50: 3 nM
[7]; 8h
  reduction in DNA synthesis: 60%
[7]; 24h
  effect on MM.1S proliferation: complete block
[8]
  IC50: 41 nM
[9]
  IC50: 3 nM
[10]; 48 h, read-out: EC50, viability by MTT assay
  EC50: 20 to 70 nM
[10]; read-out: IC50, MM cell proliferation
  IC50: 50 to 100 nM
[11]
  effect on RNA synthesis: significant inhibition
[12]
  IC50: 54 nM
[13]
  IC50: 4 nM
[14]
  miR-21-3p, miR-19a-5p, and miR-92a-1-5p levels: significantly reduced
[15]
  effect on p-RNAPII S2/S5: rapid downregulation
[16]
  IC50: 5 nM
[17]
  fold less active against CDK 7: 44 fold
[18]
  p53 sequence specific DNA binding: increased p53 DNA binding
[19]
  IC50: 5 nM
[20]
  IC50: 1 nM
[21]
  IC50: 44 nM
[22]
  IC50: 1 nM
[23]
  IC50: 50 nM
[24]
  IC50: 25 nM
[25]; 30mg/kg dosage schedule, day 5
  maximum percentage of body weight (BW) loss: 8.4%
[25]; 40 mg/kg dosing, day 15
  maximum percentage of body weight (BW) loss: 9.9%
[25]; 30 and 40 mg/kg IV daily for 5 days
  toxic deaths: No toxic deaths
[26]
  NADH depletion: 50%
  NADt depletion: 30%
[27]
  cytotoxicity in primary tumor cells from MM patients: comparable cytotoxicity to MM cell lines
[28]; 30 mg/kg IV daily for 5 days
  maximum TGI (%): 85.06%
[28]; 40 mg/kg IV daily for 5 days
  maximum TGI (%): 86.34%
[28]; both treated groups (30 mg/kg and 40 mg/kg IV, 5 days)
  log10 cell kill (LCK Td: 4.5 days): 1.6
[28]; both treated groups (30 and 40 mg/kg), controls day 24
  survival, first death: 43 days
[29]
  apoptotic MM cells, Annexin/PI staining: 25%
[30]
  fold less active against CDK 6: 55 fold
[31]
  cells rescued from RGB-286638-induced cell death by p53 knockdown: 14%
[32]
  IC50: 2 nM
